Measurements from different studies.
FGFR1 V561M: Fibroblast growth factor receptor 1 (FGFR1, Homo sapiens, UniProt P11362, V561M)
FGFR1: Fibroblast growth factor receptor 1 (FGFR1, Homo sapiens, UniProt P11362)

Cc1cc(NC(=O)c2cccc3cc(-c4cccc5[nH]nc(N)c45)ccc23)ccc1F
activity vs control (FGFR1 V561M; enzyme activity, inhibitor; 0.1 µM): 92%

Cc1cc(NC(=O)c2cccc(S(F)(F)(F)(F)F)c2)cc(-n2ccn3nc(-c4cccnc4)cc23)c1
remaining binding (FGFR1; cell-free assay, competition with immobilised ligand; 1 µM): 100%

CCOc1cc(-c2nncn2C)ccc1Nc1ncc2cc(C)nc(NCC(C)(C)C)c2n1
inhibition (FGFR1; enzyme activity, inhibitor, FRET; 1 µM): < 15%

Cc1ccc(NC(=O)c2ccc(C)c(C(F)(F)F)c2)cc1C#Cc1nn(C2CCC(O)CC2)c2ncnc(N)c12 (stereo not drawn)
remaining signal (FGFR1 V561M; cell-free assay; 10 µM): 40%

CNCc1ccccc1-c1csc([C@@H](C)Nc2nc(C)nc3cc(OC)c(OC)cc23)c1
remaining binding (FGFR1; cell-free assay, competition with immobilised ligand; 1 µM): 100%

CNC(=O)c1cc(Oc2ccc(NC(=O)Nc3ccc(Cl)c(C(F)(F)F)c3)cc2)ccn1
inhibition (FGFR1; enzyme activity, inhibitor; 0.3 µM): 69%

Cn1cc(Cl)c2c(Oc3c(F)cc(Nc4cc(Cl)nc(N)n4)cc3F)ccnc21
remaining binding (FGFR1; cell-free assay, competition with immobilised ligand; 0.1 µM): 100%

COc1cc(/C=C/C(=O)CC(=O)/C=C/c2ccc(O)c(OC)c2)ccc1O
activity vs control (FGFR1; enzyme activity, inhibitor; 1 µM): 102%

COc1cc2ncnc(Nc3ccc(Oc4ccccc4)c(C)c3C)c2cc1OC
inhibition (FGFR1; enzyme activity, inhibitor; 1 µM): -2%

Nc1ncnc2occ(-c3ccc(NC(=O)Nc4cc(C(F)(F)F)ccc4F)cc3)c12
remaining signal (FGFR1; cell-free assay; 20 µM): 0.15%

O=S(=O)(NC1CCC(c2cc(F)ccc2F)(S(=O)(=O)c2ccc(Cl)cc2)CC1)C(F)(F)F (stereo not drawn)
remaining binding (FGFR1; cell-free assay, competition with immobilised ligand; 1 µM): 100%

C[C@@H]1CCN(C(=O)CC#N)C[C@@H]1N(C)c1ncnc2[nH]ccc12
remaining signal (FGFR1; cell-free assay; 0.5 µM): 101%

CSc1nc(C)c(-c2ccnc(Nc3ccc(N4CCOCC4)cc3)c2)[nH]1
inhibition (FGFR1; cell-free assay, inhibitor; 10 µM): 26.2%

C=CC(=O)Nc1cccc(-n2nc3c(=O)[nH]nc(N)c3c2-c2oc3ccc(C)cc3c2C)c1
inhibition (FGFR1; enzyme activity, inhibitor, ELISA; 10 nM): 10.6%

N#CCCc1ccc2c(c1)-c1[nH]c3ccc([N+](=O)[O-])cc3c1CC(=O)N2
remaining signal (FGFR1; cell-free assay; 0.5 µM): 91.9%

CN(c1ccnc(CNc2nc(Nc3ccc4c(c3)CC(=O)N4)ncc2C(F)(F)F)n1)S(C)(=O)=O
remaining binding (FGFR1; cell-free assay, competition with immobilised ligand; 1 µM): 82%

Oc1ccc(-c2nc(-c3ccncc3)c(-c3ccc(F)cc3)[nH]2)cc1
remaining signal (FGFR1; cell-free assay; 0.5 µM): 86.8%

COc1cc2nccc(Oc3ccc(NC(=O)c4c5n(n(-c6ccc(F)cc6)c4=O)CCCC5)cc3)c2cc1OC
inhibition (FGFR1; enzyme activity, inhibitor; 0.1 µM): -7%
